Test [1] is described as follows: Selectivity ratio of inhibition for PDE3A (M1 to Q1141 residues) (unknown origin) by RF-MS assay to inhibition for PDE3B (M1 to E1112 residues) (unknown origin) by RF-MS assay.
In test [2] the target is cGMP-inhibited 3',5'-cyclic phosphodiesterase 3A (Homo sapiens, UniProt Q14432). Kind of test: Inhibition of PDE3A (M1 to Q1141 residues) (unknown origin) using FAM-cAMP as substrate incubated for 45 mins by TR-FRET IMAP assay. The essentials:
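Full-length PDE3A at 1.6 nM with 50 nM FAM-cAMP, 45 min reaction. Buffer 50 mM Tris-HCl pH 7.5, 8.3 mM MgCl2, 1.7 mM EGTA, 0.05% BSA. Compounds run as a concentration curve with a top final concentration of 100 μM. DMSO and 10 μM trequinsin served as controls. TR-FRET read at Ex 337 nm, Em 520/490 nm.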
A general note: In TR-FRET formats the signal depends on donor and acceptor labels being close together.

Test [3] deals with cGMP-inhibited 3',5'-cyclic phosphodiesterase 3B (Homo sapiens, UniProt Q13370). Kind of test: Inhibition of full-length PDE3B (M1 to E1112 residues) (unknown origin) using FAM-cAMP as substrate incubated for 120 mins by TR-FRET IMAP assay. The method in brief: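 Buffer 50 mM Tris-HCl pH 7.5, 8.3 mM MgCl2, 1.7 mM EGTA, 0.05% BSA. Compounds run as a concentration curve with a top final concentration of 100 μM. DMSO and 10 μM trequinsin served as controls. Terbium TR-FRET ratio read at 520:490 nm.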
Chain of cGMP-inhibited 3',5'-cyclic phosphodiesterase 3B (Q13370 whole entry, the tested form may be a part): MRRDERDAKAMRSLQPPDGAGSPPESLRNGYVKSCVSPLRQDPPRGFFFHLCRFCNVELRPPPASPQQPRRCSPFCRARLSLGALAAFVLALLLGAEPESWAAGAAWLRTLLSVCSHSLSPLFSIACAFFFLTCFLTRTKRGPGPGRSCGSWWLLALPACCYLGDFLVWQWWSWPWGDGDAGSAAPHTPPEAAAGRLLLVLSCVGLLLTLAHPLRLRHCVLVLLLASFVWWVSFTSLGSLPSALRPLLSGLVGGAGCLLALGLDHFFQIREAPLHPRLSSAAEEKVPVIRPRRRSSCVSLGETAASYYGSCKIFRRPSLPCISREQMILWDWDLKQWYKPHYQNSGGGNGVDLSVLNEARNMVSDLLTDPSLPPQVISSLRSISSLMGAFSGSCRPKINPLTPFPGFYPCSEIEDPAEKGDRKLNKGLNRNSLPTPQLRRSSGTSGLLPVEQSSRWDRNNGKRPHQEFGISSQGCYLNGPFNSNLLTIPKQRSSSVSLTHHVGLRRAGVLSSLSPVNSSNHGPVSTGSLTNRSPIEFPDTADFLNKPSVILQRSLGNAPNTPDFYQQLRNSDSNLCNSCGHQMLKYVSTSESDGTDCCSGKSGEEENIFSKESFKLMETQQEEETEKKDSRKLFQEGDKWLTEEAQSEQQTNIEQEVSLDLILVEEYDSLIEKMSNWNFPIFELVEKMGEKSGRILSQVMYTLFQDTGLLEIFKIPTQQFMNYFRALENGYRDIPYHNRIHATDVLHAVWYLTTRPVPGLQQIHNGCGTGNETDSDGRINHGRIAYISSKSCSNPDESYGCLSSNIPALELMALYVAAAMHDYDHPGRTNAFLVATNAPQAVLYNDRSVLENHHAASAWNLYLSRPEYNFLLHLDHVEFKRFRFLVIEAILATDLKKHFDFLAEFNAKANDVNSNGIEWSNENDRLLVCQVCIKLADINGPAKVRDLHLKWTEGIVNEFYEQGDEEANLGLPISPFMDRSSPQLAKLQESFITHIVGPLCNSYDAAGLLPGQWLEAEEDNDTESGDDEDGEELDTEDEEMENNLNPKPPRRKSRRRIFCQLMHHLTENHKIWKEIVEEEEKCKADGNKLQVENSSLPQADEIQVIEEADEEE

The nature of test [4]: Selectivity ratio of inhibition for PDE3A (M1 to Q1141 residues) (unknown origin) by IMAP assay to inhibition for PDE3B (M1 to E1112 residues) (unknown origin) by IMAP assay.

A word on the pIC50: it is the negative decadic logarithm of the IC50, by convention in mol/L. A lower pIC50 goes with a large IC50.

pIC50: −log10 of the molar value. A value given as a limit tells only on which side of the number the result lay.

Chain of cGMP-inhibited 3',5'-cyclic phosphodiesterase 3A (Q14432 whole entry, the tested form may be a part): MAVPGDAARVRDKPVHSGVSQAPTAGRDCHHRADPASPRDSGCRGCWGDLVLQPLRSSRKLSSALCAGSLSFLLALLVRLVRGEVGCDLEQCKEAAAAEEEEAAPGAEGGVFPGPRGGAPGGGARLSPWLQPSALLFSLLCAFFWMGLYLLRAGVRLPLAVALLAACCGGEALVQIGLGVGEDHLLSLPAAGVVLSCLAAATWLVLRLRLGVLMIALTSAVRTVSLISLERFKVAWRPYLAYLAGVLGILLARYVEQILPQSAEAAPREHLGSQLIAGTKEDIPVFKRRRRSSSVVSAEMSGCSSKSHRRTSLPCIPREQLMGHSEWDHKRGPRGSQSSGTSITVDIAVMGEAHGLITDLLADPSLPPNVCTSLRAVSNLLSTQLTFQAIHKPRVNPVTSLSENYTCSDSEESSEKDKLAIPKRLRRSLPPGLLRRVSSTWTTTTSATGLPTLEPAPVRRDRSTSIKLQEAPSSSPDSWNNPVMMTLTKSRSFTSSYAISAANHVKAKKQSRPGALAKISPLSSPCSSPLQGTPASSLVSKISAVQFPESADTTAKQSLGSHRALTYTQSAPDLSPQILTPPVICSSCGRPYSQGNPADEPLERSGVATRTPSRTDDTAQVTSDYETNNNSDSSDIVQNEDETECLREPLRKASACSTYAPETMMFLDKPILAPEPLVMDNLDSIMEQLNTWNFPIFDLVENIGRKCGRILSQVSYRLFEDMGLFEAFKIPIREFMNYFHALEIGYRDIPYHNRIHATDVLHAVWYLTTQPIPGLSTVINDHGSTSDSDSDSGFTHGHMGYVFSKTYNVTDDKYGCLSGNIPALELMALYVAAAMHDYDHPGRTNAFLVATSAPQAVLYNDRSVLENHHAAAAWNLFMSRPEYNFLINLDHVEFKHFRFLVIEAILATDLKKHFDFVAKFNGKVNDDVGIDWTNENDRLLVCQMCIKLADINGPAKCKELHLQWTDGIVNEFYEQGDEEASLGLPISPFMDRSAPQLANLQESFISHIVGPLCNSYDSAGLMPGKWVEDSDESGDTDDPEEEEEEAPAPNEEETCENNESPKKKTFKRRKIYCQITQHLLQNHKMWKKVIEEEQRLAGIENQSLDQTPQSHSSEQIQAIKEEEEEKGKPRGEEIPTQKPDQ

`CNC(=O)[C@@H](NC(=O)c1cc(NC(=O)c2cc3ccccc3cn2)cc(B(O)O)c1)C1CCCCC1`: the Selectivity ratio in test [1] came out at 2; in test [4], 1. Also, the negative logarithm of the IC50 (pIC50) in test [2] and in test [3] was 5.50 each time.
Consider `COc1ccc2c(OC)cc(C(=O)Nc3cc(B(O)O)cc(C(=O)N[C@H](C(N)=O)C(C)C)c3)nc2c1`, for which the values for the Selectivity ratio in test [1] and in test [4] were 30 and 15, respectively. The pIC50 was 5.30 in test [2] and 6.50 in test [3].
`COc1ccc2c(OC)cc(C(=O)Nc3cc(B(O)O)cc(C(=O)N4Cc5ccncc5C4)c3)nc2c1`: the results for the Selectivity ratio in test [1] and in test [4] were 97 and 43, respectively. In addition, the pIC50 in test [2] was 4.90; in test [3] it was 6.50.
The matching figures for `CCNC(=O)N1CCCCC(NC(=O)c2cc(NC(=O)c3cc(C)cc(C)c3OC)cc(B(O)O)c2)C1` (stereo not given): 3.8, 2.6, 6.30 and 6.70.
For `CNC(=O)[C@H](NC(=O)c1cc(NC(=O)c2cc(OC)ccn2)cc(B(O)O)c1)C1CCCCC1`, the Selectivity ratio was 1.6 in test [1] and 1 in test [4]. Further, the pIC50 in test [2] and in test [3] was 4.30 each time.
On to `COc1ccc2c(OC)cc(C(=O)Nc3cc(B(O)O)cc(C(=O)NC(C)C)c3)nc2c1`, for which the Selectivity ratio came out at 42 in test [1] and 15 in test [4]. The results for the pIC50 in test [2] and in test [3] were 4.80 and 6.00, respectively.
The matching figures for `COc1ccc2c(OC)cc(C(=O)Nc3cc(B(O)O)cc(C(=O)N[C@@H](C(N)=O)C(C)C)c3)nc2c1`: 16, 8.5, 4.80 and 5.70.
On the same counts, the results for `COc1ccc2c(OC)cc(C(=O)Nc3cc(B(O)O)cc(C(=O)O)c3)nc2c1` are 5, 3, 5.10 and 5.60.
The matching figures for `CNC(=O)[C@@H](NC(=O)c1cc(NC(=O)c2cc(OC)c3cc(OC)ccc3n2)cc(B(O)O)c1)C1CCCCC1`: 0.9, 0.8, 6.10 and 6.00.
Consider `CNC(=O)[C@@H](NC(=O)c1cc(NC(=O)c2cc(C)c3c(=O)[nH]c(=O)[nH]c3n2)cc(B(O)O)c1)C1CCCCC1`, for which the Selectivity ratio in test [1] was found to be 1.2; in test [4], 0.8. Besides, the negative-log IC50 (pIC50) was 4.80 in test [2] and 4.70 in test [3].
Consider `COc1ccc2c(OC)cc(C(=O)Nc3cc(B(O)O)cc(C(=O)N(C)C)c3)nc2c1`, for which the Selectivity ratio in test [1] is 63; in test [4] it was 23. For the same compound, the negative logarithm of the IC50 (pIC50) is 4.30 in test [2] and 5.70 in test [3].
On the same counts, the results for `COc1ccc2c(OC)cc(C(=O)Nc3cc(B(O)O)cc(C(=O)N4CC(OC5CC5)C4)c3)nc2c1` are 75, 17, 5.50 and 6.70.
On the same counts, the results for `CNC(=O)[C@@H](NC(=O)c1cc(NC(=O)c2nccc3ccccc23)cc(B(O)O)c1)C1CCCCC1` are 2.7, 2, 6.40 and 6.70.
On the same counts, the results for `CNC(=O)[C@@H](NC(=O)c1cc(NC(=O)c2ccc3ncccc3n2)cc(B(O)O)c1)C1CCCCC1` are 0.6, 0.7, 6.90 and 6.70.
As to `COc1ccc2c(OC)cc(C(=O)Nc3cc(B(O)O)cc(C(=O)NCC(C)C)c3)nc2c1`, the Selectivity ratio in test [1] was 56; in test [4], 14. Further, the pIC50 was 4.60 in test [2] and 5.80 in test [3].
In the case of `COc1ccc2c(OC)cc(C(=O)N(C)c3cc(B(O)O)cc(C(=O)NC(C)C)c3)nc2c1`, the pIC50 in test [2] and in test [3] was under 4.00 in each case.
On to `CNC(=O)[C@@H](NC(=O)c1cc(NC(=O)c2ccc3cc(OC)ccc3c2)cc(B(O)O)c1)C1CCCCC1`, for which the Selectivity ratio in test [1] was found to be 1.8; in test [4], 1.3. Besides, the results for the negative logarithm of the IC50 (pIC50) in test [2] and in test [3] were 4.40 and 4.50, respectively.
On the same counts, the results for `CNC(=O)[C@H](NC(=O)c1cc(NC(=O)C(C)Oc2c(C)cccc2C)cc(B(O)O)c1)C1CCCCC1` (stereo not given in full) are 4.7, 3.3, 4.10 and 4.60.
The matching figures for `CNC(=O)c1cc(NC(=O)c2cc(OC)c3ccc(OC)cc3n2)cc(B(O)O)c1`: over 107, over 44, under 4.00 and 5.70.
On the same counts, the results for `CNC(=O)[C@@H](NC(=O)c1cc(NC(=O)c2cc(F)cc3nccnc23)cc(B(O)O)c1)C1CCCCC1` are 1, 0.7, 8.30 and 8.20.
On to `CCNC(=O)N1CCCCC(NC(=O)c2cc(O)cc(NC(=O)c3cc(C)cc(C)c3OC)c2)C1` (stereo not given), for which the Selectivity ratio in test [1] came to 1; in test [4], 0.8. The results for the pIC50 in test [2] and in test [3] were 4.50 and 4.40, respectively.
As for `CNC(=O)[C@@H](NC(=O)c1cc(NC(=O)c2ccc3cccnc3n2)cc(B(O)O)c1)C1CCCCC1`, the figures for the Selectivity ratio in test [1] and in test [4] were 1 and 0.7, respectively. The pIC50 was 6.30 in test [2] and 6.20 in test [3].
`COc1ccc2c(OC)cc(C(=O)Nc3cccc(B(O)O)c3)nc2c1`: the values for the Selectivity ratio in test [1] and in test [4] were 4.2 and 1.4, respectively. Further, the negative-log IC50 (pIC50) in test [2] is 4.90; in test [3], 5.00.
Consider `CNC(=O)[C@@H](NC(=O)c1cc(NC(=O)c2ccc3ccncc3n2)cc(B(O)O)c1)C1CCCCC1`, for which the Selectivity ratio amounted to 0.7 in test [1] and 0.5 in test [4]. Further, the values for the negative-log IC50 (pIC50) in test [2] and in test [3] were 6.80 and 6.50, respectively.
The matching figures for `CNC(=O)[C@@H](NC(=O)c1cc(NC(=O)c2cc(OC)c3ccc(OC)cc3n2)cc(B(O)O)c1)C1CCCCC1`: 26, 12, 6.00 and 7.10.
On the same counts, the results for `CNC(=O)[C@@H](NC(=O)c1cc(NC(=O)c2cc(OC)c3ccccc3n2)cc(B(O)O)c1)C1CCCCC1` are 2.3, 1.6, 6.60 and 6.80.
The matching figures for `CNC(=O)[C@H](NC(=O)c1cc(NC(=O)c2nc(C)ncc2OC)cc(B(O)O)c1)C1CCCCC1`: 0.8, 0.8, 4.50 and 4.50.
For `CNC(=O)[C@@H](NC(=O)c1cc(NC(=O)c2ccc3ccccc3n2)cc(B(O)O)c1)C1CCCCC1`, the Selectivity ratio in test [1] and in test [4] was 0.5 throughout. Further, the negative-log IC50 (pIC50) in test [2] was 7.70; in test [3], 7.30.
With `CNC(=O)[C@H](NC(=O)c1cc(NC(=O)c2cc(Cl)cc3c2OCC(=O)N3)cc(B(O)O)c1)C1CCCCC1`, the Selectivity ratio in test [1] was found to be 7; in test [4], 3.3. In addition, the figures for the negative logarithm of the IC50 (pIC50) in test [2] and in test [3] were 5.20 and 5.80, respectively.
The matching figures for `COc1ccc2c(OC)cc(C(=O)Nc3cc(B(O)O)cc(C(=O)N4CCCC4)c3)nc2c1`: 46, 46, 4.50 and 6.10.
The matching figures for `CNC(=O)[C@@H](NC(=O)c1cc(NC(=O)c2ccc3cc(OC)ccc3n2)cc(B(O)O)c1)C1CCCCC1`: 1, 1.2, 5.90 and 6.00.
On the same counts, the results for `CNC(=O)[C@@H](NC(=O)c1cc(NC(=O)c2cnc3ccccc3c2)cc(B(O)O)c1)C1CCCCC1` are 0.9, 0.7, 4.90 and 4.70.
Consider `CNC(=O)[C@@H](NC(=O)c1cc(NC(=O)c2ccc3ccccc3c2)cc(B(O)O)c1)C1CCCCC1`, for which the Selectivity ratio is 0.4 in test [1] and 0.3 in test [4]. Besides, the pIC50 in test [2] was 5.80; in test [3] it was 5.30.
`COc1ccc2c(OC)cc(C(=O)Nc3cc(B(O)O)cc(C(=O)N[C@H]4CCCOC4)c3)nc2c1` showed a negative logarithm of the IC50 (pIC50) in test [2] of 4.50.
Take `CNC(=O)[C@@H](NC(=O)c1cc(NC(=O)c2cc3c(c(OC)c2)OCC(=O)N3)cc(B(O)O)c1)C1CCCCC1`: the negative-log IC50 (pIC50) in test [2] is 6.60; in test [3] it was 6.20. Further, the Selectivity ratio in test [4] came to 0.4.
Take `COc1ccc2c(OC)cc(C(=O)Nc3cc(B(O)O)cc(C(=O)N[C@@H]4CCCOC4)c3)nc2c1`: in test [2], the pIC50 is 4.20.

The values above are taken from ChEMBL document CHEMBL5537199, “Discovery and SAR Study of Boronic Acid-Based Selective PDE3B Inhibitors from a Novel DNA-Encoded Library” (J Med Chem, 2024).
